High-throughput results from PubChem.
Compounds with a hit are over-represented: about 4.2% of the library has one in this group of screens.
OX1R antag-1 = OX1R (HCRTR1) antagonists, primary screen, fluorescence, CHO/OX1R cells, Fluo-8 calcium, orexin A. Orexin/Hypocretin receptor type 1 (Homo sapiens), O43613. Fluo-8 calcium fluorescence. inhibition, % at 5 µM. 0.43% of 330,000 active. AID 434989, 2010;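 active means inhibition above its plate's threshold, mean inhibition of all tested compounds on the plate plus 3 SD, cut at about 37% in these data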
OX1R antag-2 = antagonists of human orexin 1 receptor (OX1R). OX1R-expressing cells, FRET antagonist read-out. inhibition, % at 6.6 µM. 1.8% of 330,000 active. AID 485270, 2010; in the data active means inhibition mostly above about 38%, no sharp cut-off; inactive means mostly below about 40%
CHO parental Ca = ATP-evoked calcium signal inhibitors, parental CHO, primary screen, counter-screen for OX1R antagonist project, cell-based, fluorescence, Fluo-8 calcium dye. 0.63% of 330,000 active. inhibition, % at 5.6 µM. parental CHO-K1, ATP-induced calcium, Fluo-8 fluorescence;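 active means inhibition above that plate's mean sample inhibition plus 3 SD, cut at about 26% in these data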
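Assay system: untransfected parental CHO cell line. Also added: ATP agonist challenge. Dosing: one dose, 5.6 µM nominal. Measured by: Fluo-8 fluorescence. Read-out: % inhibition. Benchmarks: ATP wells versus no-ATP DMSO wells. Repeats: no replicates.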
TAAR1 agonist = human TAAR1 agonists, primary screen, Fluo-8 calcium fluorescence, CHO RD-HGA16 cells | Trace amine-associated receptor 1 (Homo sapiens), Q96RJ0 | vehicle wells 0%, saturating PEA agonist 100% | activation, % at 3 µM | 0.99% of 360,000 active;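 active means activation above the mean activation of all test compounds in the run plus 3 SD, cut at about 38% in these data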
Target sequence (Q96RJ0 whole entry, looked up): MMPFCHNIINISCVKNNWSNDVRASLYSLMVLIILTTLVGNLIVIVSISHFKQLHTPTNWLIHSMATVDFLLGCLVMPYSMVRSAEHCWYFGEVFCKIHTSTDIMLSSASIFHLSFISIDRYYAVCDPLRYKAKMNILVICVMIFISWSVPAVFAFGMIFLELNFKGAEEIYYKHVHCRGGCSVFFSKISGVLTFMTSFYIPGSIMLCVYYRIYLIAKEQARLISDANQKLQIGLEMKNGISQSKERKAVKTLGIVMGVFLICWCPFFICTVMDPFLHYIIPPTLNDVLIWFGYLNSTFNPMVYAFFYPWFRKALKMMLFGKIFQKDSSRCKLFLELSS
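Test system: RD-HGA16 (CHO) cells co-expressing Gα16 and hTAAR1 | Doses: Single dose, 3 µM | Schedule: 17-24 h seeding, 75 min 37 °C dye, 30 min RT | Evaluation: % activation from peak over basal fluorescence ratio, DMSO-to-PEA scaled | Technique: Kinetic Fluo-8 calcium fluorescence | Benchmarks: Low control DMSO, high control PEA (EC100)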
GalR3 antagonist = GalR3 antagonists in HEK293 cells, primary screen, cell-based, fluorescence readout. Galanin receptor type 3 (Homo sapiens), O60755. HEK293 GalR3-CNG cAMP membrane potential fluorescence; galR3 body fused to GalR1 C-terminus. inhibition, % at 3 µM. 0.44% of 360,000 active. AID 651719, 2012;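 active means inhibition above the screen-wide average plus 3 SD, cut at about 13% in these data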;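 further: forskolin and galanin both at EC90 stimulate the cells; cAMP rise reported by CNG channel membrane potential dye signal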
Target sequence (O60755 1-299 limits assumed): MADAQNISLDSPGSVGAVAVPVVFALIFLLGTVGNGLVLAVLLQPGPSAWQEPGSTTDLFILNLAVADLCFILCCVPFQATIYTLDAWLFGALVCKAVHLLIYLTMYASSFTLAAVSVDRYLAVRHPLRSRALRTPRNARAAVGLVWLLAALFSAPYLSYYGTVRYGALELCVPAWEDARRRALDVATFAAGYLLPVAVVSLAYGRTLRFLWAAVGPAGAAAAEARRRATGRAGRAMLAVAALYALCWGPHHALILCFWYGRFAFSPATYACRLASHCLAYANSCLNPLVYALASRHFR
TAAR1 antag = human TAAR1 antagonists, primary screen, Fluo-8 calcium fluorescence, CHO RD-HGA16 cells | 1.5% of 360,000 active | inhibition, % at 3 µM | antagonist | Trace amine-associated receptor 1 (Homo sapiens), Q96RJ0;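 active means inhibition above a per-plate cutoff, the mean inhibition of test compounds on that plate plus 3 SD, cut at about 49% in these data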
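Material: CHO RD-HGA16 cells bearing hTAAR1; compound dosing: one-point dosing, 3 µM nominal final; schedule: dye loading 75 min at 37 °C, then 30 min room temperature; measured by: calcium fluorescence with Fluo-8; control set: vehicle and agonist controls; replication: n of 1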
A number is an active result; n = inactive; x = no result shown.

SMILES	OX1R antag-1	OX1R antag-2	CHO parental Ca	TAAR1 agonist	GalR3 antagonist	TAAR1 antag
CC[n+]1c(/C=C/N(C)c2ccccc2)n(-c2ccccc2)c2ccc(-c3nc4ccccc4s3)cc21	79	42	69	x	x	x
COc1cc2[nH]c(=O)c(C(=O)NCc3ccc(C)cc3)c(O)c2cc1OC	x	x	x	n	n	n
Cc1cccn2c(=O)nc(SCC(=O)N3CCCC3)nc12	n	n	n	n	n	n
CC(=O)Nc1cccc(-c2nc3ccc(NC(C)=O)cc3s2)c1	n	n	n	n	n	n
O=C(N/N=C/c1ccc(Br)s1)c1ccco1	n	n	n	n	n	n
CN(C)c1ccc2nc3ccc(=[N+](C)C)cc-3sc2c1	n	59	n	n	n	n
Cn1cc(/C=C/c2cc[n+](C)cc2)c2cc(F)ccc21	n	44	n	x	x	x
O=C(NCCc1ccccc1F)c1cccc2cccnc12	n	n	n	66	n	n
COc1ccc(-c2cc(C(=O)Nc3nc4c(C)cccc4s3)c3ccccc3n2)cc1OC	n	n	n	n	n	n
O=C(Nc1ccc(OC(F)(F)C(F)F)c(NC(=O)c2ccc(F)cc2)c1)c1ccc(F)cc1	n	65	n	n	n	n
CC(C)(C)c1ccc(C(=O)N2CCC(=O)N(C(CO)Cc3ccccc3)CC2)cc1 (stereo unspecified)	n	n	n	46	n	n
COc1ccc2c(C)cc(SCC(=O)c3ccc4c(c3)OCO4)nc2c1	n	40	n	n	n	n
O=C(COc1ccccc1)Nc1nc2cc3c(cc2s1)OCO3	n	n	31	n	n	n
CCN1CCN(c2nc3c(c(=O)[nH]c(=O)n3C)n2CCSc2nc3ccccc3s2)CC1	n	n	n	n	x	n
CCOC(=O)CSc1nc(N)c(C#N)c(-c2ccc(OCC)cc2)c1C#N	n	n	n	n	n	n
Cc1ccc(-c2nnc(-c3cccc(NC(=O)c4cccs4)c3)o2)cc1	n	n	n	n	n	52
CCOC(=O)c1[nH]c(C)c(C(=O)OCC(=O)N(C)C2CCS(=O)(=O)C2)c1C (stereo unspecified)	n	n	n	n	n	n
NC(=O)CN1C(=O)NC2(CCCc3sccc32)C1=O (stereo unspecified)	n	n	n	n	n	n
COc1ccc(CN(CCC(c2ccccc2)c2ccco2)C(=O)c2ccco2)cc1 (stereo unspecified)	n	n	n	n	n	n
N#CC1=C(N)N2C(=C(C#N)C1c1ccc(Br)cc1)Nc1ccccc12 (stereo unspecified)	n	76	n	n	n	n
COc1cc2c(cc1OC)CN(C(=O)c1cccc([N+](=O)[O-])c1)CC2	n	n	n	n	n	n
Cc1cccc(C2=NN(c3ccc(Br)cc3)[C@@H](C(=O)N3CCOC3=O)[C@@H]2c2ccccc2)c1	n	n	n	x	x	x
CC(C)(C)OC(=O)NCCCCCNC(=O)c1[nH]cnc1C(=O)N[C@@H](Cc1ccccc1)C(=O)OC(C)(C)C	n	n	40.2	x	x	x
Nc1nc(SCc2nc3scc(-c4ccccc4)c3c(=O)[nH]2)n[nH]1	n	n	n	n	n	n
CC(C)Cc1ccc(-c2cc3nc(NCCc4ccc(S(N)(=O)=O)cc4)ccn3n2)cc1	x	x	x	n	n	67
SMILES	OX1R antag-1	OX1R antag-2	CHO parental Ca	TAAR1 agonist	GalR3 antagonist	TAAR1 antag
CC(C)C(=O)N1CCN(c2ccccc2NC(=O)c2ccc([N+](=O)[O-])o2)CC1	n	61	n	n	n	n
CO/N=C/c1ccc(N2CCN(C(=O)c3cccc(C(F)(F)F)c3)CC2)c([N+](=O)[O-])c1	n	n	n	n	n	54.1
Cc1cc(C(=O)OCC(=O)NC(=O)c2cccn2C)c2ccccc2n1	n	n	45	n	n	n
COc1ccccc1-c1c(-c2ccc(OCC(=O)NN)cc2O)n[nH]c1C(F)(F)F	n	n	n	n	n	n
COc1ccc(Cc2nc(-c3ccc(NC(=O)c4cccnc4)cc3)no2)cc1	n	n	n	55	n	n
C=CCN(c1ccccc1OC)S(=O)(=O)c1cccc(C(=O)OCC(=O)N2CC(C)OC(C)C2)c1 (stereo unspecified)	n	n	n	n	n	n
COc1ccc(NC(=O)c2cc3c(=O)n(C)c4ccccc4c3n2C)cc1OC	n	43	n	n	x	n
COc1ccc(-c2c(=O)n(OCc3nc4ccccc4[nH]3)c3ccccc3[n+]2[O-])cc1	n	n	n	n	n	n
Cc1cc(N/N=C/c2ccc([N+](=O)[O-])o2)nc2ccccc12	n	42.4	n	n	n	n
O=C(NN=C1c2ccccc2-c2ccccc21)c1ccccc1Br	n	48.9	n	n	n	n
CC(C)(C)OC(=O)N1CCC(NC(=O)c2nc[nH]c2C(=O)NC2CCN(C(=O)OC(C)(C)C)CC2)CC1	n	n	n	n	n	n
CCN1C(=O)CC(C(=O)Nc2ccc(F)cc2)SC1=Nc1ccc2c(c1)OCO2 (stereo unspecified)	n	n	n	n	n	52
CC(C)CC(=O)Nc1nnc(S(=O)(=O)N(C)Cc2ccco2)s1	n	n	n	x	x	x
Cc1nc(SCC(=O)Nc2nccs2)c(C#N)c(C)c1C	n	n	n	n	n	n
COc1ccc(C(=O)Nc2ccc(NC(=O)c3cccc(F)c3)cn2)cc1	n	n	n	n	n	n
CSc1ccc(Cl)c(C(=O)NCCOc2cc(C(C)C)ccc2C)c1	n	n	n	n	n	49
Cc1ccc(NS(=O)(=O)c2ccc(NC(=O)CN(c3cc([N+](=O)[O-])ccc3C)S(C)(=O)=O)cc2)c(C)c1	n	n	n	n	n	n
CSc1cccc(NC(=O)CCCn2c(=O)c3cccn3c3cccnc32)c1	n	74	n	n	n	n
CN(C)c1ccc(-c2csc(C(O)c3cccc(Cl)c3)n2)cc1 (stereo unspecified)	x	x	x	52.1	n	73.4
COc1ccccc1/C=N/N1C(=O)C2C3C=CC(CC3)C2C1=O (stereo unspecified)	n	n	n	n	n	n
O=S(=O)(c1ccc2c(c1)CCCN2)N1CCCCC1	n	n	n	n	n	n
OC1(c2cccc(C(F)(F)F)c2)CCN(c2ncnc3c2[nH]c2ccccc23)CC1	n	n	n	n	n	56.4
COc1ccc(CCNC(=O)COc2ncnc3cc([N+](=O)[O-])ccc23)cc1	n	53	n	n	n	n
Cc1ccc2c(Cn3cc(C(F)(F)F)cc(Cl)c3=O)cc(=O)oc2c1	n	n	n	n	n	n
